Screening data as filed in PubChem BioAssay.
Shown are actives, neighbours in structure and some others; about 2.1% of the full set was active somewhere.
EWS-Fli block: inhibitors of EWS/Fli oncoprotein transcriptional activity | A673 NR0B1-luciferase reporter, viability-normalised | inhibition, % at 12.6 µM | 350,000 compounds, 0.67% hits | AID 651661;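 active = mean inhibition of at least 50% after viability correction, with every replicate also passing that limit; inconclusive = mean reaches 50% but only one of two replicates passes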;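 also: firefly luciferase signal divided by Alamar Blue viability fluorescence both relative to DMSO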
FN deposit inh: fibronectin deposition inhibition; 350,000 compounds, 0.086% hits; AID 743247; AH1F fibroblasts, Alexa488-fibronectin deposition fluorescence, overnight; inhibition, % at 12.6 µM;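 active = mean inhibition across replicates of 30% or more, regardless of how many single replicates reach that level; inconclusive = mean under 30% yet at least half of replicates reach 30%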;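 also: positive control wells lacked labelled fibronectin entirely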
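Material – AH1F fibroblast monolayer, labelled fibronectin deposition · Reagent – labelled fibronectin 24 nM · Timing – 1 h adhesion, overnight exposure · Measured by – fluorescence at 485 nm excitation, 525 nm emission · Read-out – inhibition of fibronectin deposition signal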
Shn3 inh set2: Schnurri-3 reporter inhibition in Clone20 osteoblasts; AID 588674; inhibition, % at 12.5 µM; Clone20 osteoblast Shn3 3'UTR firefly luciferase, 24 h; 360,000 compounds, 0.52% hits;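 active = mean inhibition of at least 75% with every replicate also reaching 75%; inconclusive = mean inhibition at least 75% but some replicate below; inactive = mean inhibition below 75%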;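 also: 0% = median of neutral control wells and 100% = pilot-screen positive control compound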
EBV LMP1 NFkB: reduces LMP1-driven NF-kappaB luciferase signal. LMP1-induced NF-kappaB luciferase reporter cells, luminescence. inhibition, % at 12.5 µM. 350,000 compounds, 0.69% hits; in the data active = inhibition above about 41%; inconclusive = no clear call, values can overlap the other calls;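 also: 0% = neutral control wells and 100% = reference inhibitor control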
PAX8 reporter: lowers PAX8-driven luciferase in RMG-I cells. 360,000 compounds, 1.2% hits. AID 652154. inhibition, % at 12.6 µM. RMG-I TPO-luciferase reporter, SteadyGlo, 24 h;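 active = mean replicate inhibition at least 60% with every replicate also reaching 60%; inconclusive = only one of the two criteria is met; inactive = mean below 60% and not all replicates reaching 60%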;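 also: luciferase light reporting Pax8 driven TPO promoter activity; plate controls were median of neutral control wells for no effect and mitoxantrone controls for full effect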
aSyn 5UTR inh: MLPCN primary screen, SNCA 5' untranslated region | alpha-synuclein 5'UTR reporter, inhibitor activity | inhibition, % (tested at 7.5 µM) | 300,000 compounds, 0.82% hits | AID 1813; in the data active = inhibition above about 60%; inconclusive = no clear call, values can overlap the other calls;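 also: H4 neuroglioblastoma cells stably carrying SNCA 5'UTR luciferase fusion; 0% = DMSO wells and 100% = positive control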
DNA binder FP: small molecule DNA binding by fluorescence polarization; shares compounds with EWS-Fli block; salmon sperm DNA acridine orange fluorescence polarization; AC35, µM (series often up to 68 µM), for inactives: at the highest dose activity change, negative = DNA binding; 640 compounds, 2% hits; AID 720586;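 active = fitted curve reaches a 35% signal fall AC35 below twice the sample's top valid tested dose, actives reach about 48 µM in these data; inactive = the rest, including activity in the rising direction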;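 also: lower polarization ratio signals compound binding to DNA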
Numbers without * were called inactive; ? = inconclusive; . = no result shown; ! = not active in a repeat.

SMILES | EWS-Fli block | FN deposit inh | Shn3 inh set2 | EBV LMP1 NFkB | PAX8 reporter | aSyn 5UTR inh | DNA binder FP
Cc1c(Cl)cccc1NC(=O)CCC(=O)N/N=C/c1ccc[nH]1 | 57.8* | -3.2 | -2.7 | 12.6 | -7.9 | 11.3 | -12.9%
COc1ccc(N=C(NN)c2ccc3ccccc3n2)cc1 | 71.9* | 2.3 | 55.0 | 34.8 | . | -32.2 | -0.9%
C[C@H]1CN([C@@H](C)CO)C(=O)c2cc(NC(=O)C3CCCCC3)ccc2O[C@H]1CN(C)Cc1ccc(C(=O)Nc2ccccc2N)cc1 | 51.8* | . | . | . | . | . | -7.2%
C[C@@H]1CN([C@H](C)CO)C(=O)c2cc(C#CCc3ccccc3)cnc2O[C@@H]1CN(C)Cc1cccc(F)c1 | 56.4* | -20.7 | . | . | . | . | -7.2%
C[C@@H]1CN([C@H](C)CO)C(=O)c2cccc(NC(=O)C3CCOCC3)c2O[C@@H]1CN(C)S(=O)(=O)c1cccs1 | -6.8 | -1.7 | . | . | . | . | .
CCOc1ccc(NC(=O)C(=O)N/N=C\c2ccc(CNS(=O)(=O)c3ccccc3)o2)cc1 | 86.5* | . | 7.8 | -28.6 | -15.4 | -50.5 | 8.9%
O=C(CCCN1C(=O)/C(=C/c2cccs2)SC1=S)NNC(=O)c1ccccc1O | . | 5.9 | 42.6 | 12.3 | -3.6 | -3.0 | .
O=C(c1cccc(S(=O)(=O)NCc2ccccc2)c1)N1CCN(c2ccccc2)CC1 | 51.8* | -10.9 | 37.6 | -5.2 | 30.2 | . | -7.6%
CO[C@H]1CN(C)C(=O)c2cc(NC(C)=O)ccc2OC[C@H](C)N(C(=O)C2CCCCC2)C[C@@H]1C | -6.9 | -8.1 | . | . | -7.4 | . | .
COc1cc(/C=C/C(=O)/C=C(O)/C=C/c2ccc(O)c(OC)c2)ccc1O | 80.9* | -0.3 | 25.2 | -13.7 | 0.9 | . | 29.8µM*
COc1ccccc1CNC(=O)C[C@@H]1C[C@@H]2c3cc(N(C)C)ccc3O[C@@H]2[C@H](CO)O1 | -0.6 | -1.8 | . | . | 1.7 | . | .
CN(C)C(=O)c1cccc(-c2ccc(C3[C@@H]4CN(S(=O)(=O)c5ccccc5F)C[C@H]3N4)cc2)c1 (stereo partly specified) | 14.8 | -1.9 | . | . | -0.9 | . | .
C(=C\c1ccc(C2[C@H]3CNC[C@@H]2N3Cc2ccccn2)cc1)/c1ccccc1 (stereo partly specified) | 58.9*! | -0.4 | . | . | 7.9 | . | -10.5%
COc1ccc(/C=N/n2c(-c3cc(C)[nH]n3)n[nH]c2=S)cc1 | 12.7 | 2.2 | -17.6 | 2.2 | -16.1 | 4.9 | .
C[C@H]1CN([C@@H](C)CO)S(=O)(=O)c2ccc(C#CC3CC3)cc2O[C@@H]1CN(C)Cc1ccccc1F | 24.5 | -20.7 | . | . | . | . | .
O=C1c2ccc3c4c(ccc(c24)C(=O)N1c1cccc(O)c1)C(=O)N(c1cccc(O)c1)C3=O | 59.7* | 1.6 | . | 28.2 | 29.6 | 68.1* | -7.9%
Cc1ccc(S(=O)(=O)Nc2ccc3c(c2)C(=O)N([C@@H](C)CO)C[C@H](C)[C@@H](CN(C)S(=O)(=O)c2ccc(C)cc2)OCCCC[C@@H](C)O3)cc1 | 4.6 | 8.8 | . | . | 46.5 | . | .
Nc1ncn([C@@H]2O[C@H](CO)[C@@H](O)[C@H]2O)c(=O)n1 | 62.2* | -0.4 | -6.6 | -51.3 | 21.1 | 32.5 | 8.2%
COc1cc(/C=N/NC(=O)c2csc3c2CCCC3)cc(OC)c1O | 84.8* | . | -5.9 | 3.8 | -5.9 | -10.6 | -6.9%
COc1ccc(-c2cc(C)no2)cc1S(=O)(=O)N(C)c1cccc(C)c1 | . | -0.3 | 7.1 | -3.3 | 6.6 | 15.1 | .
COc1cc(C(c2c(C)[nH][nH]c2=O)c2c(C)[nH][nH]c2=O)ccc1OC(C)C | 77.9* | . | -1.7 | 7.5 | -6.5 | 18.5 | -15.9%
O=C(C[C@H]1C[C@@H]2c3cc(NS(=O)(=O)c4ccc(F)cc4)ccc3O[C@@H]2[C@@H](CO)O1)NCc1ccccc1 | 3.6 | -5.1 | . | . | 20.0 | . | .
COc1ccc(C(=O)Nc2cccc(C(=O)N/N=C/c3ccc(OC)cc3OC)c2)cc1 | 53.6* | -8.9 | 9.8 | 66.6* | 39.5 | 83.2* | 8.3%
O=C(Nc1ccccc1)N[C@@H]1CC[C@H](CCNS(=O)(=O)c2cccc(F)c2)O[C@@H]1CO | 7.3 | . | . | . | 1.3 | . | .
CCS(=O)(=O)NCC[C@H]1CC[C@@H](NC(=O)C2CCC2)[C@H](CO)O1 | -3.2 | -4.9 | . | . | -2.2 | . | .
SMILES | EWS-Fli block | FN deposit inh | Shn3 inh set2 | EBV LMP1 NFkB | PAX8 reporter | aSyn 5UTR inh | DNA binder FP
COc1ccccc1-c1cn(CC[C@H]2CC[C@@H](NC(=O)C3CCCC3)[C@@H](CO)O2)nn1 | 57.5* | -1.6 | . | . | . | . | -15.6%
CCOc1ccc(C(O)(CCC(C)C)C(CN2CCOCC2)c2ccccc2)cc1 (stereo unspecified) | 18.9 | -7.5 | 20.0 | 8.2 | -10.5 | 20.9 | .
Cc1nn(-c2ccc(F)cc2)c2nc(N)c(C#N)c(-c3ccc(O)c(O)c3)c12 | 57.1* | 8.2 | 16.2 | -3.1 | 51.6 | 23.2 | 3.0%
C[C@@H]1CN([C@@H](C)CO)C(=O)c2cccc(NC(=O)c3ccncc3)c2O[C@H]1CN(C)S(=O)(=O)c1cccs1 | -1.6 | . | . | . | . | . | .
COc1cccc(-c2ccc([C@H]3[C@@H](CO)N4C(=O)CNC[C@@H]34)cc2)c1 | -8.6 | 1.0 | . | . | . | . | .
C=CCOc1c(Cl)cc(CNc2ccc(N(C)C)cc2)cc1OC | . | -5.1 | -6.6 | 13.4 | . | -16.7 | .
O=C(COC(=O)c1ccc(Br)o1)Nc1ncc([N+](=O)[O-])s1 | 0.2 | 4.4 | -33.1 | 1.8 | -65.2 | . | .
CC1=NC(=O)C(N=Nc2cccc(C(=O)O)c2)N1c1ccccc1 (stereo unspecified) | 63.7* | . | -7.0 | 36.7 | . | 12.9 | 8.1%
CCC(=O)N(C)C[C@@H]1Oc2ncc(-c3ccc(F)cc3)cc2C(=O)N([C@H](C)CO)C[C@@H]1C | -6.0 | -1.2 | . | . | . | . | .
CCC(C)(C)C1CCc2[nH]nc(C(=O)NC3CCCC3)c2C1 (stereo unspecified) | 2.0 | -5.0 | 5.1 | 3.6 | -40.6 | . | .
Cc1ccsc1C(=O)OCC(=O)NCCC1=CCCCC1 | 65.0* | . | -74.2 | -19.5 | -27.4 | -81.0 | -5.4%
COc1ccc(/C=C2\SC(=O)N(CCCC(=O)Nc3ccc(C(=O)O)cc3)C2=O)cc1 | 82.3* | -3.0 | 73.9 | 49.9* | 56.7 | . | 5.8%
CO[C@@H]1CN(C)C(=O)c2ccc(NC(C)=O)cc2OC[C@H](C)N(C(=O)CN(C)C)C[C@@H]1C | 1.9 | -6.6 | . | . | -15.6 | . | .
CCOc1ccc(-c2cc(CCCC(=O)NCc3ccc(C)cc3)no2)cc1 | 61.3* | -2.8 | 31.9 | -3.3 | -1.0 | 80.7* | -9.1%
C[C@@H]1CCCCO[C@@H](CN(C)C(=O)CCC(F)(F)F)[C@@H](C)CN([C@H](C)CO)C(=O)c2cc(NC(=O)c3ccncc3)ccc2O1 | -18.6 | . | . | . | 3.5 | . | .
C[C@@H]1CN([C@@H](C)CO)C(=O)c2cc(NC(=O)Nc3ccc(C(F)(F)F)cc3)ccc2O[C@@H](C)CCCCO[C@@H]1CN(C)Cc1ccc(C(F)(F)F)cc1 | -7.5 | -1.9 | . | . | -21.3 | . | .
C[C@@H]1CN([C@@H](C)CO)C(=O)c2cc(NC(=O)c3ccccc3)ccc2O[C@@H](C)CCCCO[C@H]1CN(C)C(=O)Nc1cccc2ccccc12 | 71.0* | 6.4 | . | . | 0.6 | . | 4.9%
C[C@H](CO)N1C[C@H](C)[C@@H](CN(C)Cc2cccc(F)c2)Oc2ncc(C#CC(C)(C)O)cc2C1=O | -9.4 | -0.9 | . | . | -1.5 | . | .
C[C@H](CO)N1C[C@H](C)[C@@H](CN(C)S(=O)(=O)c2ccccc2)Oc2ccc(NC(=O)C3CC3)cc2CC1=O | 3.1 | . | . | . | -5.4 | . | .
